Experimental data reported in ChEMBL document CHEMBL1125695, “Potential anti-AIDS drugs. Lipophilic, adenosine deaminase-activated prodrugs” (J Med Chem, 1991).
One block for each molecule: values may come before it.

Key:
[1] = Partition coefficient (logP); type: physicochemical; settings: octanol/water
Summary of the method: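 Microscale shake-flask method: compound from DMSO stock into 1.0 mL octanol-saturated 0.01 M potassium phosphate pH 7.0, then mixed with 1.0 mL buffer-saturated n-octanol at 24–26 °C. Stood 15 min, phases centrifuged, each analysed by HPLC. P is the octanol/buffer peak-area ratio; mean ± SD of three independent determinations.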

[2] = Kinetic parameter Vmax at pH 7.4 and 37 degree Centigrade; type: ADME
Summary of the method: (§1)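 Calf intestinal mucosa adenosine deaminase with dideoxynucleoside substrates in 0.01 M Tris pH 7.4 at 37 °C. Aliquots quenched with cold 2 μM 2'-deoxycoformycin, ultrafiltered, and substrate loss followed by reversed-phase HPLC (CH3CN in pH 7.0 phosphate). Relative rates taken at 50 μM substrate with 0.7 unit/mL enzyme, referenced to ddA = 100.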

[3] = Kinetic parameter relative rate measured at 50 uM at pH 7.4 and 37 degree Centigrade; type: ADME; settings: pH 7.4, 50 µM; summary of the method: as §1
[4] = Anti-HIV activity (% toxicity) in ATH-8 cells at 5 uM in presence of 2'-deoxycoformycin at 10 uM; type: cell-based; settings: human, ath-8, 5 µM
Summary of the method: (§2)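 CD4+ ATH8 cells (200 000) exposed 1 h to cell-free HIV-1/IIIB, 43 TCID50 (1087 for one analogue), resuspended in 2 mL IL-2 medium with 15% fetal calf serum, cultured at 37 °C in 5% CO2 with or without compound; dCF alone 5 μM. Day 8 viable cells counted by dye exclusion. % protection and % toxicity computed versus infected-untreated and uninfected-untreated cells; ≤0 given as 0%. Minimum two separate experiments; representative test reported.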

[5] = Anti-HIV activity (% toxicity) in ATH-8 cells at 5 uM in absence of 2'-deoxycoformycin at 10 uM; type: cell-based; settings: human, ath-8, 5 µM; summary of the method: as §2
[6] = Anti-HIV activity (% protection) in ATH-8 cells at 5 uM in presence of 2'-deoxycoformycin at 10 uM; type: functional, Homo sapiens; summary of the method: as §2
[7] = Anti-HIV activity (% protection) in ATH-8 cells at 5 uM in absence of 2'-deoxycoformycin at 10 uM; type: functional, Homo sapiens; summary of the method: as §2
[8] = Anti-HIV activity (% toxicity) in ATH-8 cells at 5 uM in absence of 2'-deoxycoformycin at 20 uM; type: cell-based; settings: human, ath-8, 5 µM; summary of the method: as §2
[9] = Anti-HIV activity (% toxicity) in ATH-8 cells at 5 uM in absence of 2'-deoxycoformycin at 50 uM; type: cell-based; settings: human, ath-8, 5 µM; summary of the method: as §2
[10] = Anti-HIV activity (% toxicity) in ATH-8 cells at 5 uM in presence of 2'-deoxycoformycin at 0 uM; type: cell-based; settings: human, ath-8, 5 µM; summary of the method: as §2
[11] = Anti-HIV activity (% toxicity) in ATH-8 cells at 5 uM in presence of 2'-deoxycoformycin at 100 uM; type: cell-based; settings: human, ath-8, 5 µM; summary of the method: as §2
[12] = Anti-HIV activity (% toxicity) in ATH-8 cells at 5 uM in presence of 2'-deoxycoformycin at 20 uM; type: cell-based; settings: human, ath-8, 5 µM; summary of the method: as §2
[13] = Anti-HIV activity (% toxicity) in ATH-8 cells at 5 uM in presence of 2'-deoxycoformycin at 50 uM; type: cell-based; settings: human, ath-8, 5 µM; summary of the method: as §2
[14] = Anti-HIV activity (% toxicity) in ATH-8 cells at 5 uM in absence of 2'-deoxycoformycin at 0 uM; type: cell-based; settings: human, ath-8, 5 µM; summary of the method: as §2
[15] = Anti-HIV activity (% toxicity) in ATH-8 cells at 5 uM in absence of 2'-deoxycoformycin at 100 uM; type: cell-based; settings: human, ath-8, 5 µM; summary of the method: as §2
[16] = Anti-HIV activity (% protection) in ATH-8 cells at 5 uM in absence of 2'-deoxycoformycin at 100 uM; type: functional, Homo sapiens; summary of the method: as §2
[17] = Anti-HIV activity (% protection) in ATH-8 cells at 5 uM in absence of 2'-deoxycoformycin at 20 uM; type: functional, Homo sapiens; summary of the method: as §2
[18] = Anti-HIV activity (% protection) in ATH-8 cells at 5 uM in absence of 2'-deoxycoformycin at 50 uM; type: functional, Homo sapiens; summary of the method: as §2
[19] = Anti-HIV activity (% protection) in ATH-8 cells at 5 uM in presence of 2'-deoxycoformycin at 0 uM; type: functional, Homo sapiens; summary of the method: as §2
[20] = Anti-HIV activity (% protection) in ATH-8 cells at 5 uM in presence of 2'-deoxycoformycin at 100 uM; type: functional, Homo sapiens; summary of the method: as §2
[21] = Anti-HIV activity (% protection) in ATH-8 cells at 5 uM in presence of 2'-deoxycoformycin at 20 uM; type: functional, Homo sapiens; summary of the method: as §2
[22] = Anti-HIV activity (% protection) in ATH-8 cells at 5 uM in presence of 2'-deoxycoformycin at 50 uM; type: functional, Homo sapiens; summary of the method: as §2
[23] = Anti-HIV activity (% protection) in ATH-8 cells at 5 uM in absence of 2'-deoxycoformycin at 0 uM; type: functional, Homo sapiens; summary of the method: as §2
[24] = Anti-HIV activity (% toxicity) in ATH-8 cells at 5 uM in absence of 2'-deoxycoformycin at 5 uM; type: cell-based; settings: human, ath-8, 5 µM; summary of the method: as §2
[25] = Anti-HIV activity (% toxicity) in ATH-8 cells at 5 uM in presence of 2'-deoxycoformycin at 5 uM; type: cell-based; settings: human, ath-8, 5 µM; summary of the method: as §2
[26] = Anti-HIV activity (% protection) in ATH-8 cells at 5 uM in absence of 2''-deoxycoformycin at 5 uM; type: functional, Homo sapiens; summary of the method: as §2
[27] = Anti-HIV activity (% protection) in ATH-8 cells at 5 uM in presence of 2'-deoxycoformycin at 5 uM; type: functional, Homo sapiens; summary of the method: as §2
[28] = (§3) Anti-HIV activity (% toxicity) in ATH-8 cells at 5 uM; type: cell-based; settings: human, ath-8, 5 µM; summary of the method: as §2
[29] = (§4) Anti-HIV activity (%toxicity) in ATH-8 cells at 5 uM; type: cell-based; settings: human, ath-8, 5 µM; summary of the method: as §2
[30] = as §4; type: cell-based; settings: human, ath-8, 5 µM; summary of the method: as §2; remark: listed apart in the source
[31] = as §4; type: cell-based; settings: human, ath-8, 5 µM; summary of the method: as §2; remark: listed apart in the source
[32] = Anti-HIV activity (%protection) in ATH-8 cells at 5 uM in absence of 2''-deoxycoformycin at 20 uM; type: functional, Homo sapiens; summary of the method: as §2
[33] = Anti-HIV activity (%protection) in ATH-8 cells at 5 uM in absence of 2''-deoxycoformycin at 0 uM; type: functional, Homo sapiens; summary of the method: as §2
[34] = Anti-HIV activity (%protection) in ATH-8 cells at 5 uM in absence of 2''-deoxycoformycin at 100 uM; type: functional, Homo sapiens; summary of the method: as §2
[35] = Anti-HIV activity (%protection) in ATH-8 cells at 5 uM in absence of 2''-deoxycoformycin at 50 uM; type: functional, Homo sapiens; summary of the method: as §2
[36] = Anti-HIV activity (%protection) in ATH-8 cells at 5 uM in absence of 2'-deoxycoformycin at 5 uM; type: functional, Homo sapiens; summary of the method: as §2
[37] = as §3; type: cell-based; settings: human, ath-8, 5 µM; summary of the method: as §2; remark: listed apart in the source
[38] = (§5) Anti-HIV activity in ATH-8 cells at 5 uM in absence of 2''-deoxycoformycin at 20 uM; type: cell-based; settings: human, ath-8, 5 µM; summary of the method: as §2
[39] = as §5; type: functional, Homo sapiens; summary of the method: as §2

- logP [1]: 0.64
Structure (SMILES): CNc1nc(C)nc2c1ncn2[C@@H]1O[C@H](CO)C[C@@H]1F

- logP [1]: 0.12
Structure (SMILES): Cc1nc(N)c2ncn([C@@H]3O[C@H](CO)C[C@@H]3F)c2n1

- logP [1]: -0.29
- Vmax [2]: 1.32 µmol/min/unit
- Relative rate [3]: 100
Structure (SMILES): Nc1ncnc2c1ncn2[C@H]1CC[C@@H](CO)O1
- Toxicity [4]: 22%
- Toxicity [5]: 0%
- Protection [6]: 86%
- Protection [7]: 100%

- logP [1]: 0.32
- Vmax [2]: 0.026 µmol/min/unit
- Relative rate [3]: 0.06
Structure (SMILES): OCC1CC(F)C(n2cnc3c(Cl)ncnc32)O1 (configuration not stated)
- Toxicity [8]: 26%
- Toxicity [9]: 46%
- Toxicity [10]: 14%
- Toxicity [4]: 49%
- Toxicity [11]: 72%
- Toxicity [12]: 58%
- Toxicity [13]: 56%
- Toxicity [14]: 0%
- Toxicity [5]: 5%
- Toxicity [15]: 52%
- Protection [16]: 35%
- Protection [17]: 57%
- Protection [18]: 53%
- Protection [19]: 3%
- Protection [6]: 15%
- Protection [20]: 17%
- Protection [21]: 11%
- Protection [22]: 14%
- Protection [23]: 0%
- Protection [7]: 48%

- logP [1]: 0.1
Structure (SMILES): Cc1nc2c(N)ncnc2n1C1OC(CO)CC1F (configuration not stated)

- logP [1]: 0.27
- Vmax [2]: 0.00055 µmol/min/unit
- Relative rate [3]: 0.04
Structure (SMILES): CNc1ncnc2c1ncn2C1OC(CO)CC1F (configuration not stated)
- Toxicity [8]: 0%
- Toxicity [24]: 0%
- Toxicity [9]: 6%
- Toxicity [10]: 11%
- Toxicity [4]: 7%
- Toxicity [11]: 70%
- Toxicity [12]: 0%
- Toxicity [25]: 3%
- Toxicity [13]: 46%
- Toxicity [14]: 0%
- Toxicity [5]: 0%
- Toxicity [15]: 44%
- Protection [16]: 27%
- Protection [17]: 32%
- Protection [18]: 37%
- Protection [26]: 13%
- Protection [19]: 0%
- Protection [6]: 2%
- Protection [20]: 0%
- Protection [21]: 0%
- Protection [27]: 1%
- Protection [22]: 0%
- Protection [23]: 0%
- Protection [7]: 24%

- logP [1]: -0.4
Structure (SMILES): OCC1CC(F)C(n2cnc3cncnc32)O1 (configuration not stated)

- logP [1]: -1.21
Structure (SMILES): OCC1CC(F)C(n2cnc3c(O)ncnc32)O1 (configuration not stated)

- logP [1]: -1.38
Structure (SMILES): Nc1c2ncn(C3OC(CO)CC3F)c2nc[n+]1[O-] (configuration not stated)

- logP [1]: 0.73
Structure (SMILES): O=C(Nc1ncnc2c1ncn2C1OC(CO)CC1F)c1ccccc1 (configuration not stated)
- Toxicity [28]: 8%
- Toxicity [29]: 0%
- Toxicity [30]: 0%
- Toxicity [31]: 0%
- Protection [32]: 30%
- Protection [33]: 0%
- Protection [34]: 21%
- Protection [35]: 29%
- Protection [36]: 8%
- Toxicity [37]: 2%

Structure (SMILES): O=c1[nH]cnc2c1ncn2[C@H]1CC[C@@H](CO)O1 [DIDANOSINE]
- Toxicity [38]: 0%
- Protection [39]: 100%

- Vmax [2]: 0.23 µmol/min/unit
- Relative rate [3]: 6
Structure (SMILES): Nc1ncnc2c1ncn2[C@@H]1O[C@H](CO)C[C@@H]1F [LODENOSINE]
- Toxicity [8]: 0%
- Toxicity [9]: 0%
- Toxicity [10]: 11%
- Toxicity [12]: 17%
- Toxicity [13]: 54%
- Toxicity [14]: 0%
- Protection [17]: 70%
- Protection [18]: 84%
- Protection [19]: 0%
- Protection [21]: 68%
- Protection [22]: 48%
- Protection [23]: 0%

- logP [1]: -1.33
Structure (SMILES): Nc1ccn([C@H]2CC[C@@H](CO)O2)c(=O)n1 [ZALCITABINE]

- logP [1]: 0.05
Structure (SMILES): Cc1cn([C@H]2C[C@H](N=[N+]=[N-])[C@@H](CO)O2)c(=O)[nH]c1=O [ZIDOVUDINE]
